In ChEMBL document CHEMBL1649165, “Activity profile in vitro of micafungin against Spanish clinical isolates of common and emerging species of yeasts and molds” (2009):
≈ marks a conversion by molar mass, not a printed value.

Assays:
Assay type in all cases: functional
Candida albicans = experiment: Antimicrobial activity against Candida albicans by broth microdilution method
Procedure, shortened: (§1)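 Clinical isolates from human patients, tested by broth microdilution using the AFST-EUCAST reference procedure for fermentative yeasts. The MIC was read per that reference method.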

Nakaseomyces glabratus = experiment: Antimicrobial activity against Candida glabrata by broth microdilution method; procedure, shortened: as §1
Pichia kudriavzevii = experiment: Antimicrobial activity against Candida krusei by broth microdilution method; procedure, shortened: as §1
Clavispora lusitaniae = experiment: Antimicrobial activity against Candida lusitaniae by broth microdilution method; procedure, shortened: as §1
Diutina rugosa = experiment: Antimicrobial activity against Candida rugosa by broth microdilution method; procedure, shortened: as §1
Wickerhamomyces anomalus = experiment: Antimicrobial activity against Candida pelliculosa by broth microdilution method; conditions: Hansenula anomala; procedure, shortened: as §1
Pichia norvegensis = experiment: Antimicrobial activity against Candida norvegensis by broth microdilution method; procedure, shortened: as §1
[Candida] inconspicua = Antimicrobial activity against Candida inconspicua by broth microdilution method; conditions: Pichia inconspicua; procedure, shortened: as §1
Candida metapsilosis = experiment: Antimicrobial activity against Candida metapsilosis by broth microdilution method; conditions: Lodderomyces metapsilosis; procedure, shortened: as §1
Candida orthopsilosis = experiment: Antimicrobial activity against Candida orthopsilosis by broth microdilution method; conditions: Lodderomyces orthopsilosis; procedure, shortened: as §1
Magnusiomyces capitatus = experiment: Antimicrobial activity against Dipodascus capitatus by broth microdilution method
Geotrichum candidum = experiment: Antimicrobial activity against Galactomyces geotrichum by broth microdilution method
Trichosporon asahii = experiment: Antimicrobial activity against Trichosporon asahii by broth microdilution method
Procedure, shortened: (§2)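 Nonfermentative yeast clinical isolates (Rhodotorula, Trichosporon) tested by broth microdilution. The EUCAST yeast recommendations were followed strictly, with one minor modification to improve growth. MIC was read as the endpoint.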

Rhodotorula mucilaginosa = experiment: Antimicrobial activity against Rhodotorula mucilaginosa by broth microdilution method; procedure, shortened: as §2
Trichosporon inkin = experiment: Antimicrobial activity against Trichosporon inkin by broth microdilution method; procedure, shortened: as §2
Trichosporon ovoides = experiment: Antimicrobial activity against Trichosporon ovoides by broth microdilution method; procedure, shortened: as §2
Trichosporon jirovecii = experiment: Antimicrobial activity against Trichosporon jirovecii by broth microdilution method; conditions: Cutaneotrichosporon jirovecii; procedure, shortened: as §2
Ustilago = experiment: Antimicrobial activity against Ustilago spp by broth microdilution method
Rhodotorula glutinis = experiment: Antimicrobial activity against Rhodotorula glutinis by broth microdilution method; procedure, shortened: as §2
Trichosporon = experiment: Antimicrobial activity against Trichosporon spp. by broth microdilution method; procedure, shortened: as §2
Aspergillus fumigatus = experiment: Antimicrobial activity against Aspergillus fumigatus by broth microdilution method
Procedure, shortened: (§3)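 Clinical mould isolates, tested by broth microdilution using the AFST-EUCAST reference method for filamentous fungi. For echinocandins, the endpoint was the minimum effective concentration: the lowest drug concentration giving aberrant hyphal growth, read with an inverted microscope.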

Aspergillus terreus = experiment: Antimicrobial activity against Aspergillus terreus by broth microdilution method; procedure, shortened: as §3
Aspergillus flavus = experiment: Antimicrobial activity against Aspergillus flavus by broth microdilution method; procedure, shortened: as §3
Aspergillus nidulans = experiment: Antimicrobial activity against Aspergillus nidulans by broth microdilution method; procedure, shortened: as §3
Aspergillus versicolor = experiment: Antimicrobial activity against Aspergillus versicolor by broth microdilution method; procedure, shortened: as §3
Aspergillus ochraceus = experiment: Antimicrobial activity against Aspergillus ochraceus by broth microdilution method; procedure, shortened: as §3
Aspergillus glaucus = experiment: Antimicrobial activity against Aspergillus glaucus by broth microdilution method; procedure, shortened: as §3
Fusarium solani = experiment: Antimicrobial activity against Fusarium solani by broth microdilution method
Procedure, shortened: (§4)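 Filamentous fungus clinical isolates tested by the AFST-EUCAST reference broth microdilution method for moulds. For echinocandins, the endpoint was the minimum effective concentration: the lowest drug concentration giving aberrant hyphal growth, read with an inverted microscope.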

Paecilomyces variotii = experiment: Antimicrobial activity against Paecilomyces variotii by broth microdilution method; procedure, shortened: as §4
[1] = system: Scopulariopsis brevicaulis; experiment: Antimicrobial activity against Scopulariopsis brevicaulis by broth microdilution method; procedure, shortened: as §4
Phialemonium curvatum = experiment: Antimicrobial activity against Phialemonium curvatum by broth microdilution method; conditions: Thyridium curvatum; procedure, shortened: as §4
Fusarium equiseti = experiment: Antimicrobial activity against Fusarium equiseti by broth microdilution method; procedure, shortened: as §3
Coprinellus domesticus = experiment: Antimicrobial activity against Hormographiella verticillata by broth microdilution method; procedure, shortened: as §4
Scedosporium apiospermum = experiment: Antimicrobial activity against Scedosporium apiospermum by broth microdilution method; procedure, shortened: as §4
Lomentospora prolificans = experiment: Antimicrobial activity against Scedosporium prolificans by broth microdilution method; procedure, shortened: as §4
Alternaria alternata = experiment: Antimicrobial activity against Alternaria alternata by broth microdilution method; procedure, shortened: as §3
[2] = system: Cladophialophora bantiana; experiment: Antimicrobial activity against Cladophialophora bantiana by broth microdilution method; procedure, shortened: as §3
Lecythophora hoffmannii = experiment: Antimicrobial activity against Lecythophora hoffmannii by broth microdilution method; conditions: Coniochaeta hoffmannii; procedure, shortened: as §4
Rhizopus arrhizus = experiment: Antimicrobial activity against Rhizopus oryzae by broth microdilution method; procedure, shortened: as §4
Mucor = experiment: Antimicrobial activity against Mucor spp.by broth microdilution method; procedure, shortened: as §4
[3] = system: Cunninghamella bertholletiae; experiment: Antimicrobial activity against Cunninghamella bertholletiae by broth microdilution method; procedure, shortened: as §3

C[C@@H](c1ncncc1F)[C@](O)(Cn1cncn1)c1ccc(F)cc1F [VORICONAZOLE]
MIC50 (Candida albicans): 0.02 mg/L (≈ 0.0573 µM) | MIC90 (Candida albicans): 0.02 mg/L (≈ 0.0573 µM) | MIC50 (Nakaseomyces glabratus): 0.12 mg/L (≈ 0.344 µM) | MIC90 (Nakaseomyces glabratus): 1 mg/L (≈ 2.86 µM) | MIC50 (Pichia kudriavzevii): 0.25 mg/L (≈ 0.716 µM) | MIC90 (Pichia kudriavzevii): 0.5 mg/L (≈ 1.43 µM) | MIC50 (Clavispora lusitaniae): 0.02 mg/L (≈ 0.0573 µM) | MIC90 (Clavispora lusitaniae): 0.02 mg/L (≈ 0.0573 µM) | MIC50 (Diutina rugosa): 0.12 mg/L (≈ 0.344 µM) | MIC90 (Diutina rugosa): > 8 mg/L | MIC50 (Wickerhamomyces anomalus): 0.12 mg/L (≈ 0.344 µM) | MIC90 (Wickerhamomyces anomalus): > 8 mg/L | MIC50 (Pichia norvegensis): 0.12 mg/L (≈ 0.344 µM) | MIC90 (Pichia norvegensis): > 8 mg/L | MIC50 ([Candida] inconspicua): 0.12 mg/L (≈ 0.344 µM) | MIC90 ([Candida] inconspicua): > 8 mg/L | MIC50 (Candida metapsilosis): 0.12 mg/L (≈ 0.344 µM) | MIC90 (Candida metapsilosis): > 8 mg/L | MIC50 (Candida orthopsilosis): 0.12 mg/L (≈ 0.344 µM) | MIC90 (Candida orthopsilosis): > 8 mg/L | MIC50 (Magnusiomyces capitatus): 0.5 mg/L (≈ 1.43 µM) | MIC90 (Magnusiomyces capitatus): 1 mg/L (≈ 2.86 µM) | MIC50 (Geotrichum candidum): 0.5 mg/L (≈ 1.43 µM) | MIC90 (Geotrichum candidum): 1 mg/L (≈ 2.86 µM) | MIC50 (Trichosporon asahii): 0.25 mg/L (≈ 0.716 µM) | MIC90 (Trichosporon asahii): > 8 mg/L | MIC50 (Rhodotorula mucilaginosa): 4 mg/L (≈ 11.5 µM) | MIC90 (Rhodotorula mucilaginosa): > 8 mg/L | MIC50 (Trichosporon inkin): 0.06 mg/L (≈ 0.172 µM) | MIC90 (Trichosporon inkin): 0.12 mg/L (≈ 0.344 µM) | MIC50 (Trichosporon ovoides): 0.5 mg/L (≈ 1.43 µM) | MIC90 (Trichosporon ovoides): > 8 mg/L | MIC50 (Trichosporon jirovecii): 0.5 mg/L (≈ 1.43 µM) | MIC90 (Trichosporon jirovecii): > 8 mg/L | MIC50 (Ustilago): 0.5 mg/L (≈ 1.43 µM) | MIC90 (Ustilago): > 8 mg/L | MIC50 (Rhodotorula glutinis): 0.5 mg/L (≈ 1.43 µM) | MIC90 (Rhodotorula glutinis): > 8 mg/L | MIC50 (Trichosporon): 0.5 mg/L (≈ 1.43 µM) | MIC90 (Trichosporon): > 8 mg/L | MIC50 (Aspergillus fumigatus): 0.5 mg/L (≈ 1.43 µM) | MIC90 (Aspergillus fumigatus): 1 mg/L (≈ 2.86 µM) | MIC50 (Aspergillus terreus): 1 mg/L (≈ 2.86 µM) | MIC90 (Aspergillus terreus): 2 mg/L (≈ 5.73 µM) | MIC50 (Aspergillus flavus): 1 mg/L (≈ 2.86 µM) | MIC90 (Aspergillus flavus): 2 mg/L (≈ 5.73 µM) | MIC50 (Aspergillus nidulans): 0.25 mg/L (≈ 0.716 µM) | MIC90 (Aspergillus nidulans): 1 mg/L (≈ 2.86 µM) | MIC50 (Aspergillus versicolor): 1 mg/L (≈ 2.86 µM) | MIC90 (Aspergillus versicolor): 2 mg/L (≈ 5.73 µM) | MIC50 (Aspergillus ochraceus): 0.25 mg/L (≈ 0.716 µM) | MIC90 (Aspergillus ochraceus): > 8 mg/L | MIC50 (Aspergillus glaucus): 0.25 mg/L (≈ 0.716 µM) | MIC90 (Aspergillus glaucus): > 8 mg/L | MIC50 (Fusarium solani): > 8 mg/L | MIC90 (Fusarium solani): 4 mg/L (≈ 11.5 µM) | MIC50 (Paecilomyces variotii): 1 mg/L (≈ 2.86 µM) | MIC90 (Paecilomyces variotii): > 8 mg/L | MIC50 [1]: 4 mg/L (≈ 11.5 µM) | MIC90 [1]: > 8 mg/L | MIC50 (Phialemonium curvatum): 4 mg/L (≈ 11.5 µM) | MIC90 (Phialemonium curvatum): > 8 mg/L | MIC50 (Fusarium equiseti): 4 mg/L (≈ 11.5 µM) | MIC90 (Fusarium equiseti): > 8 mg/L | MIC50 (Coprinellus domesticus): 4 mg/L (≈ 11.5 µM) | MIC90 (Coprinellus domesticus): > 8 mg/L | MIC50 (Scedosporium apiospermum): 0.5 mg/L (≈ 1.43 µM) | MIC90 (Scedosporium apiospermum): 2 mg/L (≈ 5.73 µM) | MIC50 (Lomentospora prolificans): > 8 mg/L | MIC90 (Lomentospora prolificans): > 8 mg/L | MIC50 (Alternaria alternata): 4 mg/L (≈ 11.5 µM) | MIC90 (Alternaria alternata): > 8 mg/L | MIC50 [2]: 0.06 mg/L (≈ 0.172 µM) | MIC90 [2]: > 8 mg/L | MIC50 (Lecythophora hoffmannii): 0.06 mg/L (≈ 0.172 µM) | MIC90 (Lecythophora hoffmannii): > 8 mg/L | MIC50 (Rhizopus arrhizus): > 8 mg/L | MIC90 (Rhizopus arrhizus): > 8 mg/L | MIC50 (Mucor): > 8 mg/L | MIC90 (Mucor): > 8 mg/L | MIC50 [3]: > 8 mg/L | MIC90 [3]: > 8 mg/L
